# Laboratory results taken from ChEMBL document CHEMBL3611989, “Discovery and characterization of aryl isonitriles as a new class of compounds versus methicillin- and vancomycin-resistant Staphylococcus aureus” (Eur J Med Chem, 2015).
# Tests used:
# Staphylococcus aureus [1] = assay: Antimicrobial activity against methicillin-sensitive Staphylococcus aureus NRS72 assessed as reduction in bacterial growth incubated for 18 to 20 hrs at 37 degC by broth microdilution method; type: functional
# Outline: (§1)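 Modified CLSI broth microdilution. Bacterial suspension of about 1 × 10^5 CFU/mL in tryptic soy broth. Each agent was added in triplicate to the first row and serially diluted down the plate. Plates were incubated at 37 °C for 18-20 h. MIC was read as the lowest concentration with no visible growth.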
# Staphylococcus aureus [2] = assay: Antimicrobial activity against methicillin-resistant Staphylococcus aureus USA100 assessed as reduction in bacterial growth incubated for 18 to 20 hrs at 37 degC by broth microdilution method; type: functional; outline: as §1
# Staphylococcus aureus [3] = assay: Antimicrobial activity against vancomycin-intermediate-resistant Staphylococcus aureus NRS1 assessed as reduction in bacterial growth incubated for 18 to 20 hrs at 37 degC by broth microdilution method; type: functional; outline: as §1
# Staphylococcus aureus [4] = assay: Antimicrobial activity against methicillin-resistant Staphylococcus aureus USA200 assessed as reduction in bacterial growth incubated for 18 to 20 hrs at 37 degC by broth microdilution method; type: functional; outline: as §1
# Staphylococcus aureus [5] = assay: Antimicrobial activity against methicillin-resistant Staphylococcus aureus USA500 assessed as reduction in bacterial growth incubated for 18 to 20 hrs at 37 degC by broth microdilution method; type: functional; outline: as §1
# Staphylococcus aureus [6] = assay: Antimicrobial activity against methicillin-resistant Staphylococcus aureus USA700 assessed as reduction in bacterial growth incubated for 18 to 20 hrs at 37 degC by broth microdilution method; type: functional; outline: as §1
# Staphylococcus aureus [7] = assay: Antimicrobial activity against methicillin-resistant Staphylococcus aureus USA300 assessed as reduction in bacterial growth incubated for 18 to 20 hrs at 37 degC by broth microdilution method; type: functional; outline: as §1
# Staphylococcus aureus [8] = assay: Antimicrobial activity against vancomycin-resistant Staphylococcus aureus VRS2 assessed as reduction in bacterial growth incubated for 18 to 20 hrs at 37 degC by broth microdilution method; type: functional; outline: as §1
# Staphylococcus aureus [9] = assay: Antimicrobial activity against methicillin-resistant Staphylococcus aureus NRS119 assessed as reduction in bacterial growth incubated for 18 to 20 hrs at 37 degC by broth microdilution method; type: functional; outline: as §1
# J774 [10] = type: cell-based; conditions: mouse, j774, 2 h, 128 µM
# J774 [11] = assay: Cytotoxicity against mouse J774 cells assessed as reduction in cell viability at 64 uM incubated for 2 hrs by MTS assay; type: cell-based; conditions: j774, 2 h
# Outline: (§2)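 Murine J774 macrophages grown in DMEM with 10% FBS at 37 °C, 5% CO2. Compounds were tested in triplicate at 16, 32, 64 and 128 μM for 2 h, with DMSO-matched vehicle controls. MTS reagent was then added and absorbance read at OD490. Viability is given as percent of DMSO-treated cells (mean of triplicate ± standard deviation), compared by paired t-test (P < 0.05).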
# J774 [12] = assay: Cytotoxicity against mouse J774 cells assessed as reduction in cell viability at 32 uM incubated for 2 hrs by MTS assay; type: cell-based; conditions: j774, 2 h; outline: as §2
SMILES,MIC (Staphylococcus aureus [1]) [µM],MIC (Staphylococcus aureus [2]) [µM],MIC (Staphylococcus aureus [3]) [µM],MIC (Staphylococcus aureus [4]) [µM],MIC (Staphylococcus aureus [5]) [µM],MIC (Staphylococcus aureus [6]) [µM],MIC (Staphylococcus aureus [7]) [µM],MIC (Staphylococcus aureus [8]) [µM],MIC (Staphylococcus aureus [9]) [µM],Activity (J774 [10]),Activity (J774 [11]),Activity (J774 [12])
[C-]#[N+]c1ccc(/C=C/c2ccccn2)cc1,64,128,64,128,64,128,32,64,128,,,
[C-]#[N+]c1cccc(/C=C/c2cccnc2)c1,64,32,64,64,64,64,32,64,64,,,
[C-]#[N+]c1ccc(/C=C/c2cccnc2)cc1,16,16,32,32,32,16,,8,64,Toxic,Non-toxic,Non-toxic
[C-]#[N+]c1ccccc1/C=C/c1ccncc1,64,32,64,32,32,32,32,64,64,,,
[C-]#[N+]c1cccc(/C=C/c2ccncc2)c1,64,32,32,64,64,64,32,64,32,,,
[C-]#[N+]c1ccc(/C=C/c2ccncc2)cc1,2,8,8,8,,8,,4,,Toxic,Non-toxic,Non-toxic
[C-]#[N+]c1ccc(/C=C/c2ccccc2)cc1,4,4,> 128,32,16,64,4,> 128,> 128,Non-toxic,Non-toxic,Non-toxic
N#Cc1ccccc1/C=C/c1ccccc1,> 128,> 128,> 128,> 128,> 128,> 128,> 128,> 128,> 128,,,
[C-]#[N+]c1ccc(C)cc1-c1ccc(C(C)(C)C)cc1,> 128,16,4,16,> 128,16,> 128,> 128,64,,,
[C-]#[N+]c1ccc(C)cc1-c1ccc(C(F)(F)F)cc1,> 128,> 128,> 128,> 128,> 128,> 128,> 128,> 128,> 128,,,
[C-]#[N+]c1ccccc1-c1ccc2ccccc2c1,16,16,4,64,32,16,64,64,32,Toxic,Non-toxic,Non-toxic
Nc1ccccc1CCc1ccccc1,> 128,> 128,8,32,> 64,> 64,> 128,> 64,> 128,,,
[C-]#[N+]c1ccccc1CCc1ccccc1,64,4,2,16,128,32,4,64,2,,,
CC(=O)NC[C@H]1CN(c2ccc(N3CCOCC3)c(F)c2)C(=O)O1 [LINEZOLID],2,< 1,< 1,2,< 1,2,2,< 1,64,,,
CN[C@H](CC(C)C)C(=O)N[C@H]1C(=O)N[C@@H](CC(N)=O)C(=O)N[C@H]2C(=O)N[C@H]3C(=O)N[C@H](C(=O)N[C@H](C(=O)O)c4cc(O)cc(O)c4-c4cc3ccc4O)[C@H](O)c3ccc(c(Cl)c3)Oc3cc2cc(c3O[C@@H]2O[C@H](CO)[C@@H](O)[C@H](O)[C@H]2O[C@H]2C[C@](C)(N)[C@H](O)[C@H](C)O2)Oc2ccc(cc2Cl)[C@H]1O [VANCOMYCIN],< 1,2,8,,4,,,128,,,,
